Experimental data taken from PMC65698 (BMC Pharmacology, 2002).

Key:
L1210/CPA cells = conditions: 50 μM DEAB in vitro; cited from earlier work
mouse ALDH1A1 = biological target: T1, mouse ALDH1A1 (Mus musculus, UniProt P24549); type: biochemical; conditions: IC50 of DPAB, substrate propanal, 1 mM NAD, pH 8.4, mean ± average deviation
T1 sequence (P24549 1-501): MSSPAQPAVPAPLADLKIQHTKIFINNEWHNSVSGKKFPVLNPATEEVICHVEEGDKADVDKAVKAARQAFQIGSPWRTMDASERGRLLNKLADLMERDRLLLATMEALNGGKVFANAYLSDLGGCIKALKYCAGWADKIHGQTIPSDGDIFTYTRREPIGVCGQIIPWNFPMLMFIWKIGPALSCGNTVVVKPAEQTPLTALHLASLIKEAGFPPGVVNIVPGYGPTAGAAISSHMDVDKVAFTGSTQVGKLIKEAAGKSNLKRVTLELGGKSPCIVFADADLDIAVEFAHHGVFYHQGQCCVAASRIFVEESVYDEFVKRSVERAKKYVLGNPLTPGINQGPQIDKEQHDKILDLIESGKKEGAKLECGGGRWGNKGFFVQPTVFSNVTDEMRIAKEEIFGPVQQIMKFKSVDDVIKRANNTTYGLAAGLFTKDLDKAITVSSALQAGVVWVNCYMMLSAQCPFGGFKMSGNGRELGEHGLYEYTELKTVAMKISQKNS

human ALDH1A1 = biological target: T2, human ALDH1A1 (Homo sapiens, UniProt P00352); type: biochemical; conditions: IC50 of DPAB, substrate propanal, 1 mM NAD, pH 8.4, mean ± average deviation
T2 sequence (P00352 1-501): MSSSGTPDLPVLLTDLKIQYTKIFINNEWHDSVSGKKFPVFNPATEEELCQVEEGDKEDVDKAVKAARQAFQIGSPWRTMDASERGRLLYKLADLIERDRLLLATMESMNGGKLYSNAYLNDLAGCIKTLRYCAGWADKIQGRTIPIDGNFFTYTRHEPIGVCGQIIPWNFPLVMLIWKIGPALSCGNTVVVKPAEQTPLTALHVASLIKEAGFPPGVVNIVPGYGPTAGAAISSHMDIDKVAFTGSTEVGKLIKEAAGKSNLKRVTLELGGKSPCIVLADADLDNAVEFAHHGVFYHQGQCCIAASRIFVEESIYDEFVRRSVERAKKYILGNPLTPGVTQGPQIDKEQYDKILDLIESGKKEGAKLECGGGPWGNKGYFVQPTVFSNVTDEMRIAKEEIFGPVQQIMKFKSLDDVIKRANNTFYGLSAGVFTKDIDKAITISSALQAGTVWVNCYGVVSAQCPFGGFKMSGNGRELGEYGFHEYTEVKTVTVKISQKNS

HL-60 cells [1] = experiment: HL-60 cell differentiation assay; type: cell-based, human
Method in brief: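 HL-60 cells grown in RPMI-1640 with 15% FBS, 50 U/mL penicillin and 0.5 mg/mL streptomycin; subcultured and treated at 2 × 10^5 cells/mL. Test compound added in DMSO or ethanol, with no media change or washout; 1 μM retinoic acid used as a reference retinoid. Aliquots mixed 1:1 with a solution of 1.0% BSA, 0.2% NBT and 1.0 μg/mL TPA, then incubated 45 min at 37°C. Purple-precipitate-positive cells scored by bright-field microscopy in a counting chamber; two observers each counted two fields of ≥200 cells per well.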

HL-60 cells [2] = experiment: HL-60 cell survival by Trypan blue dye exclusion; type: cell-based, human; conditions: up to 144 hours
Method in brief: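 HL-60 cells grown in RPMI-1640 with 15% FBS and penicillin/streptomycin, seeded at 2 × 10^5 cells/mL. Exposed to test compound (in DMSO or ethanol) for up to 144 h without media replacement or washout. Survival assessed by Trypan blue dye exclusion.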

ALDH1A1 = conditions: dipropyl vs diethyl analog; cited from earlier work
[3] = HPLC assay for stability of retinal in culture media; type: physicochemical; conditions: 10 μM retinal in RPMI 1640 plus 15% fetal bovine serum, 37°C, day 6, no cells
Method in brief: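 Retinal (10 μM) incubated in cell-free RPMI 1640 with 15% FBS at 37°C for six days. Media sampled every 24 h and extracted with 50% butanol:50% acetonitrile (v/v): vortexed 60 s, centrifuged 2 min at 16,000 × g. Organic layer diluted 1:5 in acetonitrile and run on reverse-phase C18 HPLC. Retinal and retinoic acid detected at 360 nm (retention 10.0 and 7.7 min).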

For `CCN(CC)c1ccc(C=O)cc1` [DEAB, 4-(N, N-diethylamino) benzaldehyde], the “Effect on resistance of L1210/CPA cells to 4-HC” value (L1210/CPA cells) is listed as “abolished the tumor cells' resistance to 4-HC”.
In the case of `CCCN(CCC)c1ccc(C=O)cc1` [DPAB, 4-(N,N-dipropylamino)benzaldehyde], the IC50 (mouse ALDH1A1) is reported as 40 ± 10 nM, the IC50 (human ALDH1A1) is reported as 140 ± 40 nM and the “Effect on induction of differentiation by retinoic acid” value (HL-60 cells [1]; 1 μM retinoic acid + 50 μM DPAB) is reported as “did not alter the induction of differentiation by retinoic acid”. For the same compound, the “Effect on cell viability” value (HL-60 cells [2]) was “nor did it affect cell viability” and the “Efficacy for inhibition of ALDH1A1 relative to DEAB” value (ALDH1A1) was 10 fold.
In the case of `CC1=C(/C=C/C(C)=C/C=C/C(C)=C/C=O)C(C)(C)CCC1` [all-trans retinal], the “Differentiation expressed as equivalent retinoic acid concentration” value (HL-60 cells [1]; exposure to 1 μM for 96 hours) is reported as 0.05 to 0.1 µM and the “Retinal oxidized to retinoic acid in culture media” value [3] is reported as “less than 1%”.
In the case of `CC1=C(/C=C/C(C)=C/C=C/C(C)=C/C(=O)O)C(C)(C)CCC1` [retinoic acid, all-trans retinoic acid], the “Cells differentiated to granulocytes (positive NBT staining)” value (HL-60 cells [1]; continuous exposure to 1 μM for 96 hours) is reported as about 40%.
